Measurements from ChEMBL document CHEMBL3608218, “Optimization of a Dibenzodiazepine Hit to a Potent and Selective Allosteric PAK1 Inhibitor” (ACS Med Chem Lett, 2015).
Converted amounts (≈) assume the structure as drawn. The source made the active and inactive calls. The rule behind the calls is not given here.

Assays:
[1] = target: T1, Serine/threonine-protein kinase PAK 4 (Homo sapiens, UniProt O96013); test: Binding affinity to PAK4 (unknown origin) expressed in HEK293 cells after 1 hr by qPCR analysis; type: cell-based
T1 sequence (O96013 whole entry): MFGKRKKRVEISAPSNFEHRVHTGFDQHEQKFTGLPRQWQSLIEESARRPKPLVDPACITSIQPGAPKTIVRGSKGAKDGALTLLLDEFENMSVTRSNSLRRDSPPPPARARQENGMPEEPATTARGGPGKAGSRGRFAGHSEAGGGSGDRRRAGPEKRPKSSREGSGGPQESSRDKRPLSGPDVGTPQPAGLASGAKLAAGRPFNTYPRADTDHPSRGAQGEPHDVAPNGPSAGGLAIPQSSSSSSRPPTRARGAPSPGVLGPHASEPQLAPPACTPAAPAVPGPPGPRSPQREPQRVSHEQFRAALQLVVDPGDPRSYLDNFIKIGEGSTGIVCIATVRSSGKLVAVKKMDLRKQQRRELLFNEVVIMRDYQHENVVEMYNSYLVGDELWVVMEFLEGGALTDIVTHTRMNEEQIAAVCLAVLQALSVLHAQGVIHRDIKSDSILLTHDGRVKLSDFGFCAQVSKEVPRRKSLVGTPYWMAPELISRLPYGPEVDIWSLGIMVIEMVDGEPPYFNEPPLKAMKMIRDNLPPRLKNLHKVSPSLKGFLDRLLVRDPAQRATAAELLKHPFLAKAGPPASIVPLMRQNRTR

[2] = target: T2, Serine/threonine-protein kinase PAK 2 (Homo sapiens, UniProt Q13177); test: Binding affinity to PAK2 (unknown origin) expressed in HEK293 cells after 1 hr by qPCR analysis; type: cell-based
T2 sequence (Q13177 whole entry): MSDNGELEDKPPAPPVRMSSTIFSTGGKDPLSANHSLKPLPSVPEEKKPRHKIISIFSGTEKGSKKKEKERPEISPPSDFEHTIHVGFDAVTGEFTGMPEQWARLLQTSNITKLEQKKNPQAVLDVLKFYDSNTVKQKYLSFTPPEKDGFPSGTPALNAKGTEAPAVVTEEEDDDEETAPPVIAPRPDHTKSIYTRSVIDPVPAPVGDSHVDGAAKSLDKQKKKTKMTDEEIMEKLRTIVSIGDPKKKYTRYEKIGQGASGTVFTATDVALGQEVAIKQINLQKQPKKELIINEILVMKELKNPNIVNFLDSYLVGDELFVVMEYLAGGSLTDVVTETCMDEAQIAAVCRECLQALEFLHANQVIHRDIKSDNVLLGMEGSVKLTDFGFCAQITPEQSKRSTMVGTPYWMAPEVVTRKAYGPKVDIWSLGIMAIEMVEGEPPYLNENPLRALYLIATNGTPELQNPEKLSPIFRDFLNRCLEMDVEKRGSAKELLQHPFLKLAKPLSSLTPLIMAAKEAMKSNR

[3] = target: Serine/threonine-protein kinase PAK 3 (Homo sapiens, UniProt O75914); test: Binding affinity to PAK3 (unknown origin) expressed in HEK293 cells after 1 hr by qPCR analysis; type: cell-based
Sequence of Serine/threonine-protein kinase PAK 3 (O75914 whole entry): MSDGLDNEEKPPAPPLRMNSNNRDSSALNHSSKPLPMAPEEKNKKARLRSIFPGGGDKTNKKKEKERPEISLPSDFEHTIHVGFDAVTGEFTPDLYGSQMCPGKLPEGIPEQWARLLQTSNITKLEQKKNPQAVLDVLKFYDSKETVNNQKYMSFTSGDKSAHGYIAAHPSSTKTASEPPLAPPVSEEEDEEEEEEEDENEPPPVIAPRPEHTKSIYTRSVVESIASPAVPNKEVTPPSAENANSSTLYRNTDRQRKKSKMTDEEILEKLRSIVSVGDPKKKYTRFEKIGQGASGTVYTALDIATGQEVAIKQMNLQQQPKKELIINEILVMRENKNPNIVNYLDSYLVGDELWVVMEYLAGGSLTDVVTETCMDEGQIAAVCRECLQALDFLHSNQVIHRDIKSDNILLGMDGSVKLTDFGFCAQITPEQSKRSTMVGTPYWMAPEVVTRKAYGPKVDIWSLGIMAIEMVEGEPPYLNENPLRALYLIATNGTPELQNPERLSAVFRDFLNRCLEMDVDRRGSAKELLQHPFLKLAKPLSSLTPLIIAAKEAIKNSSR

[4] = target: T3, Serine/threonine-protein kinase PAK 1 (Homo sapiens, UniProt Q13153); test: Inhibition of wild type dephosphorylated form of PAK1 (249 to 545) (unknown origin) expressed in Escherichia coli using 5-Fluo-Ahx-AKRRRLSSLRA-COOH as substrate preincubated for 60 mins followed by substrate addition measured after 60 mins by Caliper assay
T3 sequence (Q13153 whole entry): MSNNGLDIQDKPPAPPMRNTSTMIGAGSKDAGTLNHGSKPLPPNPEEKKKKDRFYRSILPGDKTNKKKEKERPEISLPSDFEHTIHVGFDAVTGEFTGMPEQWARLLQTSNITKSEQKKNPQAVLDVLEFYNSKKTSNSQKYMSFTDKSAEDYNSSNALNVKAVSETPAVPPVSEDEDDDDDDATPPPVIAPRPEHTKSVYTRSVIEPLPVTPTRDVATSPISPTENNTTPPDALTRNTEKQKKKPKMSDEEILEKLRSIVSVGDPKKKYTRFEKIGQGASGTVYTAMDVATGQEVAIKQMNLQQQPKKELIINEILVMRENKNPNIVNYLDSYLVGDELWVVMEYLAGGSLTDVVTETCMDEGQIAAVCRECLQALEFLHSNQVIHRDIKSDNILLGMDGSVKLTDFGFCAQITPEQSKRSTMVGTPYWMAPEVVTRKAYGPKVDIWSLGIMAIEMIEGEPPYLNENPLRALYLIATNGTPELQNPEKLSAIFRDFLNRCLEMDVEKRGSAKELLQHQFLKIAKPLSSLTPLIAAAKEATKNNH

[5] = target: T3, Serine/threonine-protein kinase PAK 1; test: Binding affinity to PAK1 (unknown origin) expressed in HEK293 cells after 1 hr by qPCR analysis; type: cell-based
[6] = target: T4, Serine/threonine-protein kinase PAK 6 (Homo sapiens, UniProt Q9NQU5); test: Binding affinity to PAK6 (unknown origin) expressed in HEK293 cells after 1 hr by qPCR analysis; type: cell-based
T4 sequence (Q9NQU5 whole entry): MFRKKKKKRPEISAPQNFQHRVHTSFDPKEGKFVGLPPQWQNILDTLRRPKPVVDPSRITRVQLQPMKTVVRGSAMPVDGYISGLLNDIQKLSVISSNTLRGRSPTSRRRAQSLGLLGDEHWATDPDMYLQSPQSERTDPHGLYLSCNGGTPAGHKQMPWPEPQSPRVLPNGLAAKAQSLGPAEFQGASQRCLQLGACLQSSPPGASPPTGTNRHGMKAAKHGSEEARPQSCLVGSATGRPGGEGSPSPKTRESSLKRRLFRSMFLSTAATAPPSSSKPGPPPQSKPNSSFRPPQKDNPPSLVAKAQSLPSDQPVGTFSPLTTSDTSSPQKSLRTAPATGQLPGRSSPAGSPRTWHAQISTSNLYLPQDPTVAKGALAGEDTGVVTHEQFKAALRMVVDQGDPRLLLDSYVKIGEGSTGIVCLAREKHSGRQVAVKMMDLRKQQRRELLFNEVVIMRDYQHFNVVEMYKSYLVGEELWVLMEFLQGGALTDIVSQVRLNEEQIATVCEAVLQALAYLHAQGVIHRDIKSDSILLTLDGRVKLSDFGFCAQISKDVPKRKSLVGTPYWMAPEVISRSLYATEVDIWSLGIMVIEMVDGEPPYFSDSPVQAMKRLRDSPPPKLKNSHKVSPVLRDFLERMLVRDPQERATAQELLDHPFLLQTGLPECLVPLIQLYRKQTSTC

Histamine H1 receptor = Histamine H1 receptor (Homo sapiens, UniProt P35367); test: Inhibition of recombinant human histamine H1 receptor
Sequence of Histamine H1 receptor (P35367 whole entry): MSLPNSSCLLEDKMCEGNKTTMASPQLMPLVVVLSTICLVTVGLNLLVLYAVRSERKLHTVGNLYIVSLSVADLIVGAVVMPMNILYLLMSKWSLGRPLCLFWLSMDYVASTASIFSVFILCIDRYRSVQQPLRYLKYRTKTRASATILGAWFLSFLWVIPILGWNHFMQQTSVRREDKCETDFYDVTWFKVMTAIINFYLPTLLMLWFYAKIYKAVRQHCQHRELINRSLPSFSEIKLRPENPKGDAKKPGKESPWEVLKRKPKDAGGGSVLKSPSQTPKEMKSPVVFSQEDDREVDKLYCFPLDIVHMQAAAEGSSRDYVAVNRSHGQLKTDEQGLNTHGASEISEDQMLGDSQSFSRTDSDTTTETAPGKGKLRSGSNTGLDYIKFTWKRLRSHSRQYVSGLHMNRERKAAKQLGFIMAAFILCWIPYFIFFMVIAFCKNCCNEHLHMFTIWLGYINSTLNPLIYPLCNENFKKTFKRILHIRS

[7] = target: T3, Serine/threonine-protein kinase PAK 1; test: Inhibition of wild type phosphorylated form of PAK1 (249 to 545) (unknown origin) expressed in Escherichia coli using 5-Fluo-Ahx-AKRRRLSSLRA-COOH as substrate preincubated for 60 mins followed by substrate addition measured after 60 mins by Caliper assay
[8] = target: T5, Muscarinic acetylcholine receptor M1 (Homo sapiens, UniProt P11229); test: Inhibition of recombinant human muscarinic M1 receptor
T5 sequence (P11229 whole entry): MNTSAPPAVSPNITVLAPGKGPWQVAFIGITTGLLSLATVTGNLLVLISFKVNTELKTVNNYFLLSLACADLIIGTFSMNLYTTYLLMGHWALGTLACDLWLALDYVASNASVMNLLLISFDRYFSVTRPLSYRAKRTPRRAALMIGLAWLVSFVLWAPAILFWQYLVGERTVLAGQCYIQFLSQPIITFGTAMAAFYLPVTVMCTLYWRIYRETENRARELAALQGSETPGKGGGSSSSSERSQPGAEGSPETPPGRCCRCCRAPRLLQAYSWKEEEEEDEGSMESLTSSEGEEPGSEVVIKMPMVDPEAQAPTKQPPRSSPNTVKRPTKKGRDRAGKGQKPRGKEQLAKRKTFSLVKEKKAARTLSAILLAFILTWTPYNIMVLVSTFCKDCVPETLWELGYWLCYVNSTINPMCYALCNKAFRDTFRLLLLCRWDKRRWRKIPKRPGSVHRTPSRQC

[9] = Aqueous solubility of the compound at pH 6.8; type: physicochemical; conditions: buffer
[10] = target: T1, Serine/threonine-protein kinase PAK 4; test: Inhibition of PAK4 kinase domain (300 to 591) (unknown origin) assessed as phosphate incorporation onto MBP preincubated for 5 mins followed by Cdc42, MBP, and mixture of ATP and [32P]-gamma-ATP addition measured after 20 mins by scintillation counting analysis
[11] = target: T3, Serine/threonine-protein kinase PAK 1; test: Non-ATP competitive inhibition of full-length human PAK1 assessed as phosphate incorporation onto MBP preincubated for 5 mins followed by Cdc42, MBP, and mixture of ATP and [32P]-gamma-ATP addition measured after 20 mins by scintillation counting analysis
[12] = target: Serine/threonine-protein kinase PAK 5 (Homo sapiens, UniProt Q9P286); test: Inhibition of full length PAK5 (unknown origin) expressed in HEK293 cells assessed as phosphate incorporation onto MBP preincubated for 5 mins followed by Cdc42, MBP, and mixture of ATP and [32P]-gamma-ATP addition measured after 20 mins by scintillation counting analysis; type: cell-based
[13] = target: T4, Serine/threonine-protein kinase PAK 6; test: Inhibition of full length human PAK6 assessed as phosphate incorporation onto MBP preincubated for 5 mins followed by Cdc42, MBP, and mixture of ATP and [32P]-gamma-ATP addition measured after 20 mins by scintillation counting analysis
SU.86.86 [14] = test: Cytotoxicity against human SU8686 cells assessed as growth inhibition at 0.21 uM after 5 days by CTG assay in presence of PAK2 shRNA; type: functional, cell-based
[15] = target: T2, Serine/threonine-protein kinase PAK 2; conditions: SU8686, 0.21 uM
Cytochrome P450 2D6 = Cytochrome P450 2D6 (Homo sapiens, UniProt P10635); test: Inhibition of CYP2D6 (unknown origin); type: ADME
Sequence of Cytochrome P450 2D6 (P10635 whole entry): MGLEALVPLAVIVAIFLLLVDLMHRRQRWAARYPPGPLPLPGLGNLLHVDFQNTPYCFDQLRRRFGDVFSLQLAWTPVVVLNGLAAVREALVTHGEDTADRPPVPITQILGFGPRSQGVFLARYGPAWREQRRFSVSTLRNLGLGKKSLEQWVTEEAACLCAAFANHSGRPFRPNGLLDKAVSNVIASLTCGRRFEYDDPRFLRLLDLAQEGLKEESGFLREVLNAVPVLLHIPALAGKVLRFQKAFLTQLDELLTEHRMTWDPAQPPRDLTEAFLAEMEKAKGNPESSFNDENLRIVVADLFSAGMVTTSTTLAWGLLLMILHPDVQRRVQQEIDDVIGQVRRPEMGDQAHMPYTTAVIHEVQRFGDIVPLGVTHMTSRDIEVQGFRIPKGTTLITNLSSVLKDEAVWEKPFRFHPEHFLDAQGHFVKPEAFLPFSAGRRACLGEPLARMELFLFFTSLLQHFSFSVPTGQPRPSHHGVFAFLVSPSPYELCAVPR

[16] = Apparent permeability across apical to basolateral side in human Caco2 cells; type: ADME, cell-based; conditions: Caco-2
Cytochrome P450 2C9 = Cytochrome P450 2C9 (Homo sapiens, UniProt P11712); test: Inhibition of CYP2C9 (unknown origin); type: ADME
Sequence of Cytochrome P450 2C9 (P11712 whole entry): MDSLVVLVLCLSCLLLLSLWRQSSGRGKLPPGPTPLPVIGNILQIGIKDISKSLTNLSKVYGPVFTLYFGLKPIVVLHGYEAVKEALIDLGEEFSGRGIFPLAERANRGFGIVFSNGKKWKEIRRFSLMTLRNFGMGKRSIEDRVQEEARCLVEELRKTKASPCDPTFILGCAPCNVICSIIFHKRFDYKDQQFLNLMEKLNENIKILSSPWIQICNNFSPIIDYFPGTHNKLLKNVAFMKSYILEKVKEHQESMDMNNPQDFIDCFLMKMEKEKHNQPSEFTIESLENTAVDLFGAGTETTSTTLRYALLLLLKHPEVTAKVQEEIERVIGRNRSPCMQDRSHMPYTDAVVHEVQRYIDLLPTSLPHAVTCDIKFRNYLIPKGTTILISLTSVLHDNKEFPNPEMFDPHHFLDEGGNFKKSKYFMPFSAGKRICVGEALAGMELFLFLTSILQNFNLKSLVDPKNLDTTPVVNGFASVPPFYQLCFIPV

[17] = target: T2, Serine/threonine-protein kinase PAK 2; conditions: SU8686, 6 to 20 uM
[18] = Half life in rat liver microsomes; type: ADME
Cytochrome P450 3A4 = Cytochrome P450 3A4 (Homo sapiens, UniProt P08684); test: Inhibition of CYP3A4 midazolam site (unknown origin); type: ADME
Sequence of Cytochrome P450 3A4 (P08684 whole entry): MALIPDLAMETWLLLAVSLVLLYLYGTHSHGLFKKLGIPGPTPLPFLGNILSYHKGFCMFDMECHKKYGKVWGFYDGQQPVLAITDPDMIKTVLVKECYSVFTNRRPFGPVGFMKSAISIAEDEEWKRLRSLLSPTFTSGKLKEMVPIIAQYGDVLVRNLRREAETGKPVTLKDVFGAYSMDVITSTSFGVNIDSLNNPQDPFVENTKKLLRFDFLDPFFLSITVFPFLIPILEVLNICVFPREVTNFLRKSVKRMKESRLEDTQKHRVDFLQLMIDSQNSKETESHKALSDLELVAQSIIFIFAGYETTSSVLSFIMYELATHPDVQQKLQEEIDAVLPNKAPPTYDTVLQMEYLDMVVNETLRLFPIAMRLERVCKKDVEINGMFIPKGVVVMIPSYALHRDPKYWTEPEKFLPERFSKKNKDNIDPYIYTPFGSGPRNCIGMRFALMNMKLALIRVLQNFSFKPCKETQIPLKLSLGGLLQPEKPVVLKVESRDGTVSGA

SU.86.86 [19] = test: Cytotoxicity against human SU8686 cells assessed as growth inhibition at >2 uM after 5 days by CTG assay; type: functional, cell-based
[20] = Aqueous solubility of the compound at pH 4; type: physicochemical; conditions: buffer
[21] = Permeability of the compound by PAMPA; type: physicochemical
In short: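 PAMPA permeability was expressed as a calculated fraction absorbed (cFA).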

[22] = target: T2, Serine/threonine-protein kinase PAK 2; conditions: SU8686, 0.009 to 20 uM

Kd [1] [µM] | Kd [2] [µM] | Kd [3] [µM] | IC50 [4] [µM] | Kd [5] [µM] | Kd [6] [µM] | Compound | IC50 (Histamine H1 receptor) [µM] | IC50 [8] [µM] | solubility [9] [µM] | also measured
> 40 | > 40 | > 40 | 0.19 | 0.13 | > 40 | CCN1c2ccc(F)cc2N=C(N[C@H]2CCN(C(=O)OC(C)(C)C)C2)c2cc(Cl)ccc21 | – | – | – | –
– | – | – | 12 | – | – | CN1CCN(C2=Nc3cc(F)ccc3Nc3ccc(F)cc32)CC1 | 0.001 | 0.006 | – | IC50 [7]: 54 µM
> 40 | > 40 | > 40 | 0.323 | 0.34 | > 40 | CCN1c2ccc(F)cc2N=C(N2CCN(C)CC2)c2cc(Cl)ccc21 | – | – | – | –
> 40 | 1.1 | > 40 | – | – | – | CCN1c2ccc(F)cc2N=C(N[C@H]2CCN(C(=O)NC(C)(C)C)C2)c2cc(Cl)ccc21 | – | – | < 4 | –
– | – | – | – | – | – | Oc1ccc2ccccc2c1SSc1c(O)ccc2ccccc12 | – | – | – | IC50 [10]: > 10 µM; IC50 [11]: 2.5 µM; IC50 [12]: > 10 µM; IC50 [13]: > 10 µM

Compound | Kd [1] [µM] | Kd [2] [µM] | Kd [3] [µM] | IC50 [4] [µM] | Kd [5] [µM] | Kd [6] [µM] | IC50 (Histamine H1 receptor) [µM] | IC50 [8] [µM] | solubility [9] [µM] | also measured
CC(C)NC(=O)N1CC[C@H](NC2=Nc3cc(F)ccc3N(CC(F)F)c3ccc(Cl)cc32)C1 | – | 0.4 | – | – | – | – | > 30 | > 30 | 55 (≈ 26.4 µg/mL) | growth inhibition (GI) (SU.86.86 [14]): Active; inhibition [15]: Active; INH (Cytochrome P450 2D6): > 20 µM; Papp A→B [16]: 0.428 ×10⁻⁶ cm/s; INH (Cytochrome P450 2C9): 16.7 µM; inhibition [17]: Active; half-life [18]: 3.5 min; INH (Cytochrome P450 3A4): 13.2 µM; growth inhibition (GI) (SU.86.86 [19]): Active; solubility [20]: > 1000 µM; permeability [21]: permeable; inhibition [22]: Active
